≈ marks a conversion by molar mass, not a printed value.
How the values were obtained:
Assay type in all cases: functional
Staphylococcus aureus [1] = experiment: Antibacterial activity against Staphylococcus aureus UBMS 90-1 carrying tetM-resistant determinant
How it was run: (§1)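 Antibacterial activity determined by agar dilution.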

Escherichia coli [2] = experiment: Antibacterial activity against Escherichia coli UBMS 90-4 carrying tetM-resistant determinant; how it was run: as §1
Staphylococcus aureus [3] = experiment: Antibacterial activity against Staphylococcus aureus Smith
How it was run: (§2)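 MICs determined by agar dilution.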

Enterococcus faecalis = experiment: Antibacterial activity against Enterococcus faecalis ATCC 29212; how it was run: as §2
Escherichia coli [4] = experiment: Antibacterial activity against Escherichia coli UBMS 88-1 carrying tetB-resistant determinant; how it was run: as §1
Staphylococcus aureus [5] = experiment: Antibacterial activity against Staphylococcus aureus UBMS 88-7 carrying the tetK-resistant determinant; how it was run: as §1
Staphylococcus aureus [6] = experiment: Antibacterial activity against Staphylococcus aureus UBMS 90-3; how it was run: as §2
Escherichia coli [7] = experiment: Antibacterial activity against Minocycline sensitive Escherichia coli 90-5; how it was run: as §1
Escherichia coli [8] = experiment: Antibacterial activity against Minocylcine sensitive Escherichia coli 89-2; how it was run: as §2
Escherichia coli [9] = experiment: Antibacterial activity against Minocycline sensitive Escherichia coli 88-2; how it was run: as §2
Staphylococcus aureus [10] = experiment: Antibacterial activity against Staphylococcus aureus UBMS 90-2 carrying tetM-resistant determinant; how it was run: as §1
Escherichia coli [11] = experiment: Antibacterial activity against Escherichia coli UBMS 89-1 carrying tetM-resistant determinant; how it was run: as §1

SMILES	MIC (Staphylococcus aureus [1])	MIC (Escherichia coli [2])	MIC (Staphylococcus aureus [3])	MIC (Enterococcus faecalis)	MIC (Escherichia coli [4])	MIC (Staphylococcus aureus [5])	MIC (Staphylococcus aureus [6])	MIC (Escherichia coli [7])	MIC (Escherichia coli [8])	MIC (Escherichia coli [9])	MIC (Staphylococcus aureus [10])	MIC (Escherichia coli [11])
CN(C)CC(=O)Nc1cc(N(C)C)c2c(c1O)C(=O)C1=C(O)[C@]3(O)C(O)=C(C(N)=O)C(=O)[C@@H](N(C)C)C3CC1C2 (some centres undefined)	0.12 µg/mL (≈ 0.215 µM)	0.25 µg/mL (≈ 0.448 µM)	0.06 µg/mL (≈ 0.108 µM)	0.06 µg/mL (≈ 0.108 µM)	0.25 µg/mL (≈ 0.448 µM)	0.5 µg/mL (≈ 0.897 µM)	0.06 µg/mL (≈ 0.108 µM)	0.12 µg/mL (≈ 0.215 µM)	–	–	–	–
CN(C)c1cc(NS(=O)(=O)c2ccc(Cl)cc2)c(O)c2c1CC1CC3[C@H](N(C)C)C(=O)C(C(N)=O)=C(O)[C@@]3(O)C(=O)C1=C2O (some centres undefined)	0.25 µg/mL (≈ 0.386 µM)	–	0.12 µg/mL (≈ 0.185 µM)	0.06 µg/mL (≈ 0.0927 µM)	> 32 µg/mL	1 µg/mL (≈ 1.55 µM)	0.12 µg/mL (≈ 0.185 µM)	–	> 32 µg/mL	> 32 µg/mL	0.12 µg/mL (≈ 0.185 µM)	–
CN(C)CCCC(=O)Nc1cc(N(C)C)c2c(c1O)C(=O)C1=C(O)[C@]3(O)C(O)=C(C(N)=O)C(=O)[C@@H](N(C)C)C3CC1C2 (some centres undefined)	8 µg/mL (≈ 13.7 µM)	16 µg/mL (≈ 27.3 µM)	2 µg/mL (≈ 3.41 µM)	4 µg/mL (≈ 6.83 µM)	> 32 µg/mL	16 µg/mL (≈ 27.3 µM)	2 µg/mL (≈ 3.41 µM)	16 µg/mL (≈ 27.3 µM)	–	–	4 µg/mL (≈ 6.83 µM)	–
CN(C)c1cc(NC(=O)CO)c(O)c2c1CC1CC3[C@H](N(C)C)C(=O)C(C(N)=O)=C(O)[C@@]3(O)C(=O)C1=C2O (some centres undefined)	4 µg/mL (≈ 7.54 µM)	> 32 µg/mL	0.5 µg/mL (≈ 0.942 µM)	32 µg/mL (≈ 60.3 µM)	> 32 µg/mL	> 32 µg/mL	1 µg/mL (≈ 1.88 µM)	> 32 µg/mL	–	–	2 µg/mL (≈ 3.77 µM)	–
CN(C)c1ccc(C(=O)Nc2cc(N(C)C)c3c(c2O)C(O)=C2C(=O)[C@]4(O)C(O)=C(C(N)=O)C(=O)[C@@H](N(C)C)C4CC2C3)cc1 (some centres undefined)	16 µg/mL (≈ 25.8 µM)	–	4 µg/mL (≈ 6.45 µM)	8 µg/mL (≈ 12.9 µM)	> 32 µg/mL	16 µg/mL (≈ 25.8 µM)	8 µg/mL (≈ 12.9 µM)	–	> 32 µg/mL	> 32 µg/mL	8 µg/mL (≈ 12.9 µM)	> 32 µg/mL
CN(C)c1cc(NS(=O)(=O)c2ccccc2)c(O)c2c1CC1CC3[C@H](N(C)C)C(=O)C(C(N)=O)=C(O)[C@@]3(O)C(=O)C1=C2O (some centres undefined)	4 µg/mL (≈ 6.53 µM)	–	4 µg/mL (≈ 6.53 µM)	0.06 µg/mL (≈ 0.0979 µM)	16 µg/mL (≈ 26.1 µM)	4 µg/mL (≈ 6.53 µM)	4 µg/mL (≈ 6.53 µM)	–	16 µg/mL (≈ 26.1 µM)	8 µg/mL (≈ 13.1 µM)	0.06 µg/mL (≈ 0.0979 µM)	–
CN(C)c1cc(NS(=O)(=O)c2cccs2)c(O)c2c1CC1CC3[C@H](N(C)C)C(=O)C(C(N)=O)=C(O)[C@@]3(O)C(=O)C1=C2O (some centres undefined)	1 µg/mL (≈ 1.62 µM)	–	0.03 µg/mL (≈ 0.0485 µM)	0.25 µg/mL (≈ 0.404 µM)	32 µg/mL (≈ 51.7 µM)	2 µg/mL (≈ 3.23 µM)	0.25 µg/mL (≈ 0.404 µM)	–	16 µg/mL (≈ 25.9 µM)	8 µg/mL (≈ 12.9 µM)	0.25 µg/mL (≈ 0.404 µM)	–
CC(=O)Nc1nc(C)c(S(=O)(=O)Nc2cc(N(C)C)c3c(c2O)C(O)=C2C(=O)[C@]4(O)C(O)=C(C(N)=O)C(=O)[C@@H](N(C)C)C4CC2C3)s1 (some centres undefined)	32 µg/mL (≈ 46.3 µM)	–	2 µg/mL (≈ 2.9 µM)	1 µg/mL (≈ 1.45 µM)	> 32 µg/mL	32 µg/mL (≈ 46.3 µM)	2 µg/mL (≈ 2.9 µM)	–	> 32 µg/mL	> 32 µg/mL	4 µg/mL (≈ 5.79 µM)	32 µg/mL (≈ 46.3 µM)
CN(C)c1cc(NC(=O)CNC2CCCC2)c(O)c2c1CC1CC3[C@H](N(C)C)C(=O)C(C(N)=O)=C(O)[C@@]3(O)C(=O)C1=C2O (some centres undefined)	0.25 µg/mL (≈ 0.418 µM)	0.25 µg/mL (≈ 0.418 µM)	0.25 µg/mL (≈ 0.418 µM)	0.12 µg/mL (≈ 0.201 µM)	0.25 µg/mL (≈ 0.418 µM)	2 µg/mL (≈ 3.35 µM)	0.12 µg/mL (≈ 0.201 µM)	0.25 µg/mL (≈ 0.418 µM)	–	–	–	–
CN(C)c1cc(NC(=O)c2cccc(C(F)(F)F)c2)c(O)c2c1CC1CC3[C@H](N(C)C)C(=O)C(C(N)=O)=C(O)[C@@]3(O)C(=O)C1=C2O (some centres undefined)	1 µg/mL (≈ 1.55 µM)	–	1 µg/mL (≈ 1.55 µM)	1 µg/mL (≈ 1.55 µM)	> 32 µg/mL	1 µg/mL (≈ 1.55 µM)	0.5 µg/mL (≈ 0.776 µM)	–	> 32 µg/mL	> 32 µg/mL	1 µg/mL (≈ 1.55 µM)	> 32 µg/mL
CN(C)c1cc(NC(=O)CNC(C)(C)C)c(O)c2c1C[C@H]1C[C@H]3[C@H](N(C)C)C(O)=C(C(N)=O)C(=O)[C@@]3(O)C(O)=C1C2=O [TIGECYCLINE]	0.12 µg/mL (≈ 0.205 µM)	0.12 µg/mL (≈ 0.205 µM)	0.25 µg/mL (≈ 0.427 µM)	0.12 µg/mL (≈ 0.205 µM)	0.5 µg/mL (≈ 0.854 µM)	0.5 µg/mL (≈ 0.854 µM)	0.25 µg/mL (≈ 0.427 µM)	0.25 µg/mL (≈ 0.427 µM)	–	–	–	–
CN(C)c1cc(NS(C)(=O)=O)c(O)c2c1CC1CC3[C@H](N(C)C)C(=O)C(C(N)=O)=C(O)[C@@]3(O)C(=O)C1=C2O (some centres undefined)	0.25 µg/mL (≈ 0.454 µM)	–	0.12 µg/mL (≈ 0.218 µM)	0.06 µg/mL (≈ 0.109 µM)	8 µg/mL (≈ 14.5 µM)	8 µg/mL (≈ 14.5 µM)	0.12 µg/mL (≈ 0.218 µM)	–	2 µg/mL (≈ 3.63 µM)	2 µg/mL (≈ 3.63 µM)	0.06 µg/mL (≈ 0.109 µM)	–
CN(C)c1cc(NC(=O)c2cccs2)c(O)c2c1CC1CC3[C@H](N(C)C)C(=O)C(C(N)=O)=C(O)[C@@]3(O)C(=O)C1=C2O (some centres undefined)	4 µg/mL (≈ 6.87 µM)	–	2 µg/mL (≈ 3.43 µM)	8 µg/mL (≈ 13.7 µM)	> 32 µg/mL	32 µg/mL (≈ 54.9 µM)	2 µg/mL (≈ 3.43 µM)	–	> 32 µg/mL	> 32 µg/mL	4 µg/mL (≈ 6.87 µM)	> 32 µg/mL
CN(C)c1cc(NC(=O)c2ccccc2)c(O)c2c1CC1CC3[C@H](N(C)C)C(=O)C(C(N)=O)=C(O)[C@@]3(O)C(=O)C1=C2O (some centres undefined)	4 µg/mL (≈ 6.94 µM)	–	1 µg/mL (≈ 1.73 µM)	4 µg/mL (≈ 6.94 µM)	> 32 µg/mL	8 µg/mL (≈ 13.9 µM)	1 µg/mL (≈ 1.73 µM)	–	> 32 µg/mL	> 32 µg/mL	4 µg/mL (≈ 6.94 µM)	–
CN(C)c1cc(NC(=O)c2ccccc2F)c(O)c2c1CC1CC3[C@H](N(C)C)C(=O)C(C(N)=O)=C(O)[C@@]3(O)C(=O)C1=C2O (some centres undefined)	4 µg/mL (≈ 6.73 µM)	–	1 µg/mL (≈ 1.68 µM)	4 µg/mL (≈ 6.73 µM)	> 32 µg/mL	8 µg/mL (≈ 13.5 µM)	1 µg/mL (≈ 1.68 µM)	–	> 32 µg/mL	> 32 µg/mL	2 µg/mL (≈ 3.36 µM)	–
CN(C)c1ccc(O)c2c1C[C@H]1C[C@H]3[C@H](N(C)C)C(O)=C(C(N)=O)C(=O)[C@@]3(O)C(O)=C1C2=O [MINOCYCLINE]	8 µg/mL (≈ 17.5 µM)	–	0.06 µg/mL (≈ 0.131 µM)	2 µg/mL (≈ 4.37 µM)	16 µg/mL (≈ 35 µM)	0.25 µg/mL (≈ 0.546 µM)	0.03 µg/mL (≈ 0.0656 µM)	–	2 µg/mL (≈ 4.37 µM)	0.25 µg/mL (≈ 0.546 µM)	2 µg/mL (≈ 4.37 µM)	> 32 µg/mL
Cc1ccccc1C(=O)Nc1cc(N(C)C)c2c(c1O)C(O)=C1C(=O)[C@]3(O)C(O)=C(C(N)=O)C(=O)[C@@H](N(C)C)C3CC1C2 (some centres undefined)	8 µg/mL (≈ 13.5 µM)	–	1 µg/mL (≈ 1.69 µM)	2 µg/mL (≈ 3.39 µM)	2 µg/mL (≈ 3.39 µM)	4 µg/mL (≈ 6.77 µM)	1 µg/mL (≈ 1.69 µM)	–	> 32 µg/mL	> 32 µg/mL	2 µg/mL (≈ 3.39 µM)	–
CN(C)c1cc(NC(=O)CCC2CCCC2)c(O)c2c1CC1CC3[C@H](N(C)C)C(=O)C(C(N)=O)=C(O)[C@@]3(O)C(=O)C1=C2O (some centres undefined)	8 µg/mL (≈ 13.4 µM)	> 128 µg/mL	4 µg/mL (≈ 6.7 µM)	8 µg/mL (≈ 13.4 µM)	> 128 µg/mL	8 µg/mL (≈ 13.4 µM)	4 µg/mL (≈ 6.7 µM)	> 128 µg/mL	–	–	8 µg/mL (≈ 13.4 µM)	–

From ChEMBL document CHEMBL1147771, “Synthesis and antibacterial activity of 9-substituted minocycline derivatives” (2006)
